Experiment [1] deals with T1, Acetylcholinesterase (Homo sapiens, UniProt P22303). Description: In vitro inhibitory concentration against purified Acetylcholinesterase of human erythrocytes; value ranges from 224-1012.
Experiment [2] has as its target T2, Butyrylcholinesterase (Equus caballus, UniProt Q9N1N9). Description: In vitro inhibitory concentration against Butyrylcholinesterase of horse serum; value ranges from 0.25-0.40. In outline:
(§1)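 Ellman assay followed, with 200 µM butyrylthiocholine as substrate. Runs were in triplicate with four-point dose-response curves. IC50 and fiducial limits came from log concentration versus % inhibition.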

Experiment [3] concerns the target T1, Acetylcholinesterase. Description: In vitro inhibitory concentration against purified Acetylcholinesterase of human erythrocytes; value ranges from 11.9-128.
Experiment [4] addresses T2, Butyrylcholinesterase. Description: In vitro inhibitory concentration against Butyrylcholinesterase of horse serum; value ranges from 0.8-3.2.
Experiment [5] has as its target T3, Amine oxidase [flavin-containing] B (Rattus norvegicus, UniProt P19643).
T3 sequence (P19643 whole entry): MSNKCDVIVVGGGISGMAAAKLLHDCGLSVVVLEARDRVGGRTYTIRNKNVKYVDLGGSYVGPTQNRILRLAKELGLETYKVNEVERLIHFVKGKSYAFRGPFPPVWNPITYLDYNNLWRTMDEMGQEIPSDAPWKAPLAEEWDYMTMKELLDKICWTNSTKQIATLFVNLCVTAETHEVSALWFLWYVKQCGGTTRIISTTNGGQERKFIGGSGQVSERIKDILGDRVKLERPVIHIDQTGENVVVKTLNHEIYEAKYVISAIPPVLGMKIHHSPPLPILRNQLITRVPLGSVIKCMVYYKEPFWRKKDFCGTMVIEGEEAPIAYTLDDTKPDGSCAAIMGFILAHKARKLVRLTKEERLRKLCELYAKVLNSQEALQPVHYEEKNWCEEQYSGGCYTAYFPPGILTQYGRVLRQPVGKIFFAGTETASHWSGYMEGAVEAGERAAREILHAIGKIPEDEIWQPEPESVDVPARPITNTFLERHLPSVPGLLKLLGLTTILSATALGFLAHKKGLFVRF
Description: In vitro inhibitory concentration against Monoamine oxidase B of rat brain homogenates. Type of experiment: tissue-based.

For experiment [6], the target named is T4, Amine oxidase [flavin-containing] A (Rattus norvegicus, UniProt P21396).
T4 sequence (P21396 whole entry): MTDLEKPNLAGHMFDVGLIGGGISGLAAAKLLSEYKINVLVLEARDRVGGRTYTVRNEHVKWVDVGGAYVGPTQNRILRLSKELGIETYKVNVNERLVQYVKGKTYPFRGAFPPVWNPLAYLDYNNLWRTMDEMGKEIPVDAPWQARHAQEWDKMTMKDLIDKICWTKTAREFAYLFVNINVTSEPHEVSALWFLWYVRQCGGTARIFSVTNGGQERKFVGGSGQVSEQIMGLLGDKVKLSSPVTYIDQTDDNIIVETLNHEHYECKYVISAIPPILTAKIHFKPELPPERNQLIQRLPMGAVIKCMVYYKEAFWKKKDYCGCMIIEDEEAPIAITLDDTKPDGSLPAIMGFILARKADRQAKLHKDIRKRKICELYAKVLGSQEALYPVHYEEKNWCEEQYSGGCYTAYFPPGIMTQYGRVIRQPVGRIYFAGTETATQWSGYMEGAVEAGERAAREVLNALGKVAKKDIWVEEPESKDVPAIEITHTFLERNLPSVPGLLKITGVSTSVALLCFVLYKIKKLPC
Description: In vitro inhibitory concentration against Monoamine oxidase A of rat brain homogenates; value ranges from 190-310. The experiment is classed as tissue-based.

Experiment [7] has as its target T2, Butyrylcholinesterase. Nature of the experiment: In vitro inhibitory concentration against Butyrylcholinesterase of horse serum; value ranges from 0.85-1.96. In outline:
as §1

Experiment [8] deals with T1, Acetylcholinesterase. Nature of the experiment: In vitro inhibitory concentration against purified Acetylcholinesterase of human erythrocytes; value ranges from […]-[…].
In experiment [9] the target is T2, Butyrylcholinesterase. Description: In vitro inhibitory concentration against Butyrylcholinesterase of horse serum; value ranges from 0.016-0.021. In outline: as §1
Experiment [10] has as its target T3, Amine oxidase [flavin-containing] B. Description: In vitro inhibitory concentration against Monoamine oxidase B of rat brain homogenates; value ranges from 90-260.
The target in experiment [11] is T4, Amine oxidase [flavin-containing] A. Description: In vitro inhibitory concentration against Monoamine oxidase A of rat brain homogenates; value ranges from 0.72-0.97. The experiment is classed as tissue-based.
The target in experiment [12] is T1, Acetylcholinesterase.
Experiment [13] has as its target T4, Amine oxidase [flavin-containing] A. Nature of the experiment: In vitro inhibitory concentration against Monoamine oxidase A of rat brain homogenates; value ranges from 290-920. The experiment is classed as tissue-based.
Experiment [14] deals with T1, Acetylcholinesterase. Nature of the experiment: In vitro inhibitory concentration against purified Acetylcholinesterase of human erythrocytes; value ranges from 28.1-58.3.
In experiment [15] the target is T1, Acetylcholinesterase. Description: In vitro inhibitory concentration against purified Acetylcholinesterase of human erythrocytes.
The target of experiment [16] is T1, Acetylcholinesterase. This is another data set of the same source.
Experiment [17] has as its target T2, Butyrylcholinesterase. Nature of the experiment: In vitro inhibitory concentration against Butyrylcholinesterase of horse serum; value ranges from 4.9-11.2. In outline: as §1
In experiment [18] the target is T1, Acetylcholinesterase. Description: In vitro inhibitory concentration against purified Acetylcholinesterase of human erythrocytes; value ranges from 1.28-3.30.
Experiment [19] has as its target T2, Butyrylcholinesterase. Nature of the experiment: In vitro inhibitory concentration against Butyrylcholinesterase of horse serum; value ranges from 0.99-1.91. In outline:
as §1

In experiment [20] the target is T1, Acetylcholinesterase. Nature of the experiment: In vitro inhibitory concentration against purified Acetylcholinesterase of human erythrocytes; value ranges from 0.008-0.012.
In experiment [21] the target is T2, Butyrylcholinesterase. Description: In vitro inhibitory concentration against Butyrylcholinesterase of horse serum; value ranges from 0.009-0.024. In outline: as §1
In experiment [22] the target is T4, Amine oxidase [flavin-containing] A. Nature of the experiment: In vitro inhibitory concentration against Monoamine oxidase A of rat brain homogenates; value ranges from 7.6-12.5. Type of experiment: tissue-based.
Experiment [23] concerns the target T1, Acetylcholinesterase. Nature of the experiment: In vitro inhibitory concentration against purified Acetylcholinesterase of human erythrocytes; value ranges from 5.5-45.9.
Experiment [24] addresses T3, Amine oxidase [flavin-containing] B. Description: In vitro inhibitory concentration against Monoamine oxidase B of rat brain homogenates; value ranges from 6-350.
Experiment [25] has as its target T4, Amine oxidase [flavin-containing] A. Description: In vitro inhibitory concentration against Monoamine oxidase A of rat brain homogenates; value ranges from 29-44. The experiment is classed as tissue-based.
Experiment [26] concerns the target T1, Acetylcholinesterase. Description: In vitro inhibitory concentration against purified Acetylcholinesterase of human erythrocytes; value ranges from 1.7-6.4.
Experiment [27] addresses T2, Butyrylcholinesterase. Nature of the experiment: In vitro inhibitory concentration against Butyrylcholinesterase of horse serum; value ranges from 2.1-4.1. In outline: as §1
Experiment [28] can be described thus: Bimolecular rate constant for carbamoylation of ACHE. The experiment is classed as ADME. In outline: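 Human erythrocyte AChE preincubated with inhibitor at 37 °C in 0.1 M phosphate buffer, pH 7.4, under Ellman conditions with 200 µM […]. Pseudo-first-order rate constants (k_obs) for progressive inhibition were obtained at 4-5 inhibitor concentrations. The apparent bimolecular carbamylation constant k_i was calculated from these.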

Molecules are shown by their SMILES. Bounds are passed on as bounds.

The IC50 is the concentration that inhibits the measured activity by half. High values mean weaker potency in that assay, low ones greater potency in that assay.

T1 sequence (P22303 whole entry): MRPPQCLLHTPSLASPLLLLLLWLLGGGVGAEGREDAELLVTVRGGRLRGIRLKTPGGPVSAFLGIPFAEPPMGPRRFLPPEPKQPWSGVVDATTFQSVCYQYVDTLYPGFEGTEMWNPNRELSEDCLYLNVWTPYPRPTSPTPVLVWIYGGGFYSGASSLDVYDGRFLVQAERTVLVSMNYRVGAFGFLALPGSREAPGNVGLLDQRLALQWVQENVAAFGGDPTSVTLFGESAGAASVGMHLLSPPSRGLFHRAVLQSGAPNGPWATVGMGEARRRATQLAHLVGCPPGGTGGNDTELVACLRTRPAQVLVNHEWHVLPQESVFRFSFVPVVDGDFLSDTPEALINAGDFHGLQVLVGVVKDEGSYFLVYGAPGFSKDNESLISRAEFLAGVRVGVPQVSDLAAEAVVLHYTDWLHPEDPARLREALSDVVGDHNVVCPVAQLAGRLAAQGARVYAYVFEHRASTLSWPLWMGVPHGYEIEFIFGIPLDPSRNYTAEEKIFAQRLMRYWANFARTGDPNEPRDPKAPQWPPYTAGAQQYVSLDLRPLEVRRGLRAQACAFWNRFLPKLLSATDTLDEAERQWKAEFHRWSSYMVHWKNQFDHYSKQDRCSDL
T2 sequence (Q9N1N9 whole entry): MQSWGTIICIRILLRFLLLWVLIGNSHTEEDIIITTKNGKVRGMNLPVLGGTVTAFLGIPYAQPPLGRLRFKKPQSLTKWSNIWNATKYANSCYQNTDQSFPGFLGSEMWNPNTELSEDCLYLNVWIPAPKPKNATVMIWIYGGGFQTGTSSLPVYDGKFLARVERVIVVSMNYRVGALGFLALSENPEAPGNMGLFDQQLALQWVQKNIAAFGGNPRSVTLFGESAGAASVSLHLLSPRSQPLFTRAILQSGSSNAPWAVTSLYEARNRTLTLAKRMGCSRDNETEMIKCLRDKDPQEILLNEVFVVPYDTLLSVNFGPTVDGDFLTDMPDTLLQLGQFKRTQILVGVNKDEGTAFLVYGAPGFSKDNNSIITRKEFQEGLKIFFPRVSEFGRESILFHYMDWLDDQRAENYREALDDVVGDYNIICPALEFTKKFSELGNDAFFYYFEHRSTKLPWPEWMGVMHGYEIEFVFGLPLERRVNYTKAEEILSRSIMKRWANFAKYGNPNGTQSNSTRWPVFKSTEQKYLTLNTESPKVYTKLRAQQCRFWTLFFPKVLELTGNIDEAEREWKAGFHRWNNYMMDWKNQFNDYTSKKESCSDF

For `C#CCNC1CCc2cccc(OC(=O)N(C)CC)c21` (centres undefined), the IC50 against Acetylcholinesterase [1] came to 525 µM; against Butyrylcholinesterase [2], 0.31 µM.

As to `C#CCNC1CCc2ccc(OC(=O)N(C)CC)cc21` (centres undefined), the IC50 against Acetylcholinesterase [3] is 47 µM; on Butyrylcholinesterase [4], 1.5 µM; in experiment [5], above 1000 µM; in experiment [6], 250 µM.

On to `CNC1CCc2ccc(OC(=O)N(C)C)cc21` (centres undefined), for which the results for the IC50 against Butyrylcholinesterase [7] and against Acetylcholinesterase [8] were 0.95 µM and 1.07 µM, respectively.

As for `C#CCNC1CCc2c(OC(=O)N(C)CC)cccc21` (centres undefined), the IC50 against Butyrylcholinesterase [9] came out at 0.019 µM; in experiment [10], 150 µM; in experiment [11], 0.83 µM; on Acetylcholinesterase [12], 2.15 µM.

Regarding `CCNC1CCc2ccc(OC(=O)N(C)C)cc21` (centres undefined), the IC50 in experiment [13] was determined as 500 µM; at Acetylcholinesterase [8], 24.5 µM.

Take `CCN(C)C(=O)Oc1ccc2c(c1)C(NC)CC2` (centres undefined): the IC50 against Acetylcholinesterase [14] came out at 38.6 µM.

At Acetylcholinesterase [15], `C#CCN(C)C1CCc2ccc(OC(=O)N(C)CCC)cc21` (centres undefined) showed an IC50 above 1000 µM.

For the molecule `C#CCNC1CCc2ccc(OC(=O)N(C)c3ccc(OC)cc3)cc21` (centres undefined), the figures for the IC50 against Acetylcholinesterase [16] and on Butyrylcholinesterase [17] were 0.86 µM and 6.4 µM, respectively.

As for `C#CCNC1CCc2ccc(OC(=O)NCC)cc21` (centres undefined), the IC50 on Acetylcholinesterase [8] is 13.7 µM.

Take `C#CCNC1CCc2ccc(OC(=O)N(C)Cc3ccccc3)cc21` (centres undefined): the IC50 against Acetylcholinesterase [18] came to 1.78 µM; at Butyrylcholinesterase [19] it was 1.26 µM.

On to `C#CCN(C)C1CCc2ccc(OC(=O)N(C)CC)cc21` (centres undefined), for which the IC50 at Acetylcholinesterase [15] was above 1300 µM.

`C#CCNC1CCc2ccc(OC(=O)N(CC)C3CCCCC3)cc21` (centres undefined): half-maximal inhibition against Acetylcholinesterase [8] (IC50) was put at 17.9 µM.

Take `CN(C)C(=O)Oc1cccc2c1CCC2N` (centres undefined): the IC50 at Acetylcholinesterase [20] was 0.009 µM; against Butyrylcholinesterase [21] it was 0.014 µM; in experiment [5] it was above 1000 µM; in experiment [22], 9.8 µM.

`C#CCN(C)C1CCc2ccc(OC(=O)N(C)C)cc21` (centres undefined): the IC50 against Acetylcholinesterase [23] amounted to 12.9 µM; in experiment [24] it was 47 µM; in experiment [25], 36 µM.

Take `C#CCNC1CCc2cccc(OC(=O)N(C)C)c21` (centres undefined): the values for the concentration for half-maximal inhibition (IC50) at Acetylcholinesterase [26] and at Butyrylcholinesterase [27] were 2.5 µM and 2.8 µM, respectively.

On Acetylcholinesterase [8], `CNC1CCc2cccc(OC(=O)N(C)C)c21` (centres undefined) returned an IC50 of 0.51 µM.

As for `CCN(C)C(=O)Oc1cccc([C@H](C)N(C)C)c1` [RIVASTIGMINE], in [28], the “Bimolecular carbamoylation rate constant (ki)” value turned out to be 23.87 M⁻¹ s⁻¹.
